Experimental data from different studies.
Lines come from different studies, so protocols differ.
BCL2L1: Bcl-2-like protein 1 (BCL2L1, Homo sapiens, UniProt Q07817)

| Compound | target | read-out | mode | method | setting | endpoint | result |
| --- | --- | --- | --- | --- | --- | --- | --- |
| Cc1ccccc1-c1cc(=O)oc2cc(OC(C)C(=O)N(C)C)ccc12 (stereo not shown) | DNA-directed RNA polymerase, mitochondrial (POLRMT, Homo sapiens, UniProt O00411) | enzyme activity | inhibitor |  |  | IC50 | 22.2 nM |
| Cc1ncsc1-c1ccc([C@H](C)NC(=O)[C@@H]2C[C@@H](O)CN2C(=O)[C@@H](NC(=O)CCCCCCCS(=O)(=O)NC(=O)c2nc(N3CCc4cccc(C(=O)Nc5nc6ccccc6s5)c4C3)ccc2-c2cnn(CC34CC5CC(CC(C5)C3)C4)c2C)C(C)(C)C)cc1 | BCL2L1 | ligand displacement |  | AlphaScreen |  | Ki | 1.71 nM |
| O=C1Nc2ccc(I)cc2/C1=C/c1cc(Br)c(O)c(Br)c1 | Serine/threonine-protein kinase A-Raf (ARAF, Homo sapiens, UniProt P10398) | enzyme activity | inhibitor |  |  | IC50 | 12.6 nM |
| Cc1ncsc1-c1ccc([C@H](C)NC(=O)[C@@H]2C[C@@H](O)CN2C(=O)[C@@H](NC(=O)CCCCCC(=O)N2CCN(CC[C@H](CSc3ccccc3)Nc3ccc(S(=O)(=O)NC(=O)c4ccc(N5CCN(CC6=C(c7ccc(Cl)cc7)CCC(C)(C)C6)CC5)cc4)cc3S(=O)(=O)C(F)(F)F)CC2)C(C)(C)C)cc1 | BCL2L1 | ligand displacement |  | AlphaScreen |  | Ki | 1.46 nM |
| COc1ccc2c(=O)[nH]c3c(nnn3Cc3ccc(C)cc3)c2c1 | Poly [ADP-ribose] polymerase 1 (PARP1, Homo sapiens, UniProt P09874) | enzyme activity | inhibitor | fluorescence |  | IC50 | > 10000 nM |
| CCCNS(=O)(=O)Nc1ncnc(OCCOc2ncc(Br)cn2)c1-c1ccc(Br)cc1 | Endothelin-1 receptor (EDNRA, Homo sapiens, UniProt P25101) | ligand displacement |  | radioligand | cell membranes | IC50 | 0.43 nM |
| CC1(C)CCC(c2ccc(Cl)cc2)=C(CN2CCN(c3ccc(C(=O)NS(=O)(=O)c4ccc(N[C@H](CCN(CCOCCOCCOCCNc5cccc6c5C(=O)N(C5CCC(=O)NC5=O)C6=O)C5CC5)CSc5ccccc5)c(S(=O)(=O)C(F)(F)F)c4)cc3)CC2)C1 (stereo partly shown) | BCL2L1 | ligand displacement |  | AlphaScreen |  | Ki | 8.75 nM |
| Cc1c(-c2ccc(N3CCc4cccc(C(=O)Nc5nc6ccccc6s5)c4C3)nc2C(=O)NCCOCCOCCOCCO)cnn1CC12CC3CC(CC(C3)C1)C2 | BCL2L1 | ligand displacement |  | AlphaScreen |  | Ki | 0.0112 nM |
| Cc1cccc(NC(=O)CSc2nc3ccccc3cc2C=Nn2c(S)nnc2-c2ccccc2)c1C | PPO3 (Agaricus bisporus, UniProt C7FF04) | enzyme activity | inhibitor |  |  | IC50 | > 50000 nM |
| Cn1cc2c(C(=O)O)ccc(NS(=O)(=O)c3ccc(OCC4CCC4)c(Cl)c3)c2n1 | cGMP-specific 3',5'-cyclic phosphodiesterase (PDE5A, Homo sapiens, UniProt O76074) | enzyme activity |  |  |  | IC50 | > 175000 nM |
| Cc1ncsc1-c1ccc([C@H](C)NC(=O)[C@@H]2C[C@@H](O)CN2C(=O)[C@@H](NC(=O)CCCCCCCS(=O)(=O)NC(=O)c2nc(N3CCc4cccc(C(=O)Nc5nc6ccccc6s5)c4C3)ccc2-c2cc(C#N)n(CC34CC5CC(CC(C5)C3)C4)c2C)C(C)(C)C)cc1 | BCL2L1 | ligand displacement |  | AlphaScreen |  | Ki | 6.1 nM |
| CC1(C)CCC(c2ccc(Cl)cc2)=C(CN2CCN(c3ccc(C(=O)NS(=O)(=O)c4ccc(N[C@H](CCN(CCOCCOCCOCCNc5cccc6c5C(=O)N(C5CCC(=O)NC5=O)C6=O)C5CCC5)CSc5ccccc5)c(S(=O)(=O)C(F)(F)F)c4)cc3)CC2)C1 (stereo partly shown) | BCL2L1 | ligand displacement |  | AlphaScreen |  | Ki | 9.02 nM |
| C[C@]12C=CC(=O)N[C@@H]1CC[C@@H]1[C@@H]2CC[C@]2(C)[C@@H](C(=O)Nc3cc(C(F)(F)F)ccc3C(F)(F)F)CC[C@@H]12 | 3-oxo-5-alpha-steroid 4-dehydrogenase 1 (SRD5A1, Homo sapiens, UniProt P18405) | enzyme activity in cells | inhibitor |  |  | IC50 | 16 nM |
| O=c1c(NCCc2ccccc2C(F)(F)F)c(Nc2ccc(Cl)cc2)c1=O | Cannabinoid receptor 1 (CNR1, Homo sapiens, UniProt P21554) | calcium signal | antagonist | fluorescence |  | IC50 | 1350 nM |
| O=C(O)c1cc(-c2ccc(-n3ccnn3)cc2)c2ccc(-c3ccc(C(F)(F)F)cc3)cc2c1 | Sigma non-opioid intracellular receptor 1 (SIGMAR1, Homo sapiens, UniProt Q99720) | cell-free assay |  | radioligand |  | Ki | 3900 nM |
| CC(C)[C@@H](CN1CCc2ccccc2C1)NC(=O)c1cccc(-c2cccc(C#N)c2)c1 | Mu-type opioid receptor (Oprm1, Mus musculus, UniProt P42866) | ligand displacement |  | radioligand |  | Ki | 4110 nM |
